Drawing on ChEMBL document CHEMBL2331266, “Five-membered iminocyclitol α-glucosidase inhibitors: synthetic, biological screening and in silico studies” (Bioorg Med Chem, 2013), this text covers IC50 and inhibition for six compounds.

Some results are limits rather than exact numbers.

Experiment [1] can be described thus: Inhibition of Saccharomyces cerevisiae alpha-glucosidase using p-nitrophenyl-alpha-D-[…] as substrate after 20 mins by UV/Vis spectrophotometric analysis. A digest of the protocol:
(§1)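 Baker's yeast α-glucosidase at 0.04 U/mL in 0.1 M phosphate buffer, pH 6.7. Substrate was 2 mM p-nitrophenyl-α-D-glucopyranoside; the optimized Km was 0.258 mM. Inhibitors were dissolved in 2% DMSO in the same buffer and tested at up to 46 mM. Activity was read as the p-nitrophenol released. Five replicates per sample.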

Experiment [2] relates to Saccharomyces cerevisiae. Briefly: Inhibition of Saccharomyces cerevisiae alpha-glucosidase using p-nitrophenyl-alpha-D-[…] as substrate at 25 mM after 20 mins by UV/Vis spectrophotometric analysis. Put shortly:
as §1

Experiment [3] relates to Saccharomyces cerevisiae. Briefly: Inhibition of Saccharomyces cerevisiae alpha-glucosidase using p-nitrophenyl-alpha-D-[…] as substrate at = / >10.9 mM after 20 mins by UV/Vis spectrophotometric analysis. Put shortly: as §1

Broadly, the IC50 is the concentration that inhibits the measured activity by half. A higher IC50 goes with lower potency. Regarding `C[C@H]1O[C@H](O[C@H]2[C@H](O)[C@@H](O)[C@@H](O[C@H]3[C@H](O)[C@@H](O)C(O)O[C@@H]3CO)O[C@@H]2CO)[C@H](O)[C@@H](O)[C@@H]1N[C@H]1C=C(CO)[C@@H](O)[C@H](O)[C@H]1O` (stereo partly specified) [ACARBOSE], the IC50 in experiment [1] worked out at 25 mM. This counts as millimolar.
The inhibition is the drop in the measured response relative to a control, in per cent. A high value points to strong suppression. With `CC(=O)O[C@H]1CNC[C@@H]1OC(C)=O`, the inhibition with Saccharomyces cerevisiae [2] was 80%; in the experiment on Saccharomyces cerevisiae [3], above 50%. Further, the IC50 in experiment [1] was found to be 12.5 mM.
Regarding `O[C@H]1CN(Cc2ccccc2)C[C@@H]1O`, the IC50 in experiment [1] is 38 mM. The compound also registered an inhibition in the experiment on Saccharomyces cerevisiae [3] above 50%.
Regarding `CC(=O)O[C@@H]1CNC[C@H]1OC(C)=O`, in the experiment on Saccharomyces cerevisiae [2], the inhibition was 40%.
In experiment [1], `O[C@H]1CNC[C@@H]1O` had an IC50 of 10.9 mM. Further, the inhibition with Saccharomyces cerevisiae [3] is above 50%.
The matching figures for `O[C@@H]1CN(Cc2ccccc2)C[C@H]1O`: 25 mM and above 50%.
